PubChem BioAssay AID623932 (Vanderbilt High Throughput Screening Facility, 2012)
Calls of active or inactive are those of the source.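 How the source made its calls: active means at one tested dose, specific binding or response inhibited over 50%; inactive means the rest.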

Assay: off-target radioligand displacement across receptor panel, profiling panel, selectivity assay, biochemical, Ricerca panel (AID 623932)
Conditions: Ricerca radioligand binding panel, % inhibition, at 10 µM, stronger effect = higher value
In short: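 Read-out basis: % loss of selective radioligand binding. Test system: panel of radioligand binding assays across multiple targets. Control set: reference standards included in every panel assay.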

## Cc1cc(NC(=O)Nc2ccc(F)c(F)c2)n(-c2ccccc2)n1
NMDA binding inhibition
  inhibition: 21%
  inhibition: 60% (inactive)
Measured here: 5-HT2B binding inhibition
  inhibition: 46%
Measured here: DAT binding inhibition
  inhibition: 12%
Measured here: GABA-A flunitrazepam binding inhibition
  inhibition: 24%
Measured here: GABA-A muscimol binding inhibition
  inhibition: 49%
Measured here: NET binding inhibition
  inhibition: 15%
Measured here: NPY Y1 binding inhibition
  inhibition: 24%
Measured here: P2X binding inhibition
  inhibition: 16%
Measured here: dopamine D2S binding inhibition
  inhibition: 16%
Measured here: hERG binding inhibition
  inhibition: 10%
Measured here: imidazoline I2 binding inhibition
  inhibition: 20%
Measured here: mu opioid binding inhibition
  inhibition: 21%
